Our source for the GI50 values is ChEMBL document CHEMBL1158368, “Synthesis of novel 3-(aryl)benzothieno[2,3-c]pyran-1-ones from Sonogashira products and intramolecular cyclization: Antitumoral activity evaluation” (2009).

Common to all, as to type: functional
The subject of assay [1] is MCF7. Kind of assay: Cytotoxicity against human MCF7 cells after 48 hrs by SRB assay. The note with it: MCF7, 48 h. A digest of the protocol:
(§1)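 Cells were seeded at 1.5 × 10⁵ cells/mL (MCF-7 and SF-268) so growth stayed exponential, attached overnight, then were exposed to compound for 48 h at 37 °C in humidified 5% CO₂. Untreated controls received DMSO vehicle at up to 0.25%. Cells were fixed in situ and stained with SRB; the bound dye was solubilized and read at 492 nm. GI₅₀ (50% inhibition of net growth) came from dose–response curves, run in duplicate.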

In assay [2] the test system is NCI-H460. Kind of assay: Cytotoxicity against human NCI-H460 cells after 48 hrs by SRB assay. The note with it: NCI-H460, 48 h. A digest of the protocol:
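NCI-H460 cells were plated at 0.75 × 10⁴ cells/mL to keep growth exponential, left overnight to attach, and treated for 48 h at 37 °C in humidified 5% CO₂, with DMSO vehicle controls at up to 0.25%. Readout was SRB staining of in-situ-fixed cells, with solubilized dye measured at 492 nm. GI₅₀ (50% net growth inhibition) came from dose–response curves in duplicate.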

For assay [3], the system named is CNS cell. Kind of assay: Cytotoxicity against human CNS cells after 48 hrs by SRB assay. Summed up:
as §1

Regarding `O=c1oc(-c2ccccc2F)cc2c1sc1ccccc12`, the 50% growth inhibitory concentration (GI50) in assay [1] turned out to be 19.4 µM; in assay [2] it was 15.5 µM; in assay [3], 12.4 µM.

For the compound `COC(=O)c1sc2ccccc2c1C#Cc1ccccc1`, the GI50 in assay [1] turned out to be 71.6 µM; in assay [2] it was 58.9 µM; in assay [3], 64.7 µM.

For `COc1ccc(-c2oc(=O)c3sc4ccccc4c3c2I)cc1`, the 50% growth inhibitory concentration (GI50) in assay [1], in assay [2] and in assay [3] was over 150 µM throughout.

As to `O=c1oc(-c2ccc(F)cc2)c(I)c2c1sc1ccccc12`, the GI50 in assay [1] stood at 25.2 µM; in assay [2], 35.8 µM; in assay [3], 20.7 µM.

`O=c1oc(-c2ccc(F)cc2)cc2c1sc1ccccc12`: the GI50 in assay [1], in assay [2] and in assay [3] was over 25 µM throughout.

Turning to `O=c1oc(-c2ccccc2)cc2c1sc1ccccc12`, the GI50 in assay [1], in assay [2] and in assay [3] was over 112 µM each time.

`COC(=O)c1sc2ccccc2c1C#Cc1ccccc1F`: the GI50 amounted to 40.9 µM in assay [1], 30.2 µM in assay [2] and 25.7 µM in assay [3].

`COC(=O)c1sc2cc(OC)ccc2c1C#Cc1ccccc1F`: the GI50 in assay [1] came to 11.4 µM; in assay [2], 10.3 µM; in assay [3] it was 7.2 µM.

Turning to `COc1ccc2c(c1)sc1c(=O)oc(-c3ccc(F)cc3)cc12`, the concentration for 50% growth inhibition (GI50) in assay [1] was determined as 109 µM; in assay [2], 118 µM; in assay [3], 28.9 µM.

Regarding `COC(=O)c1sc2cc(OC)ccc2c1C#Cc1ccccc1`, the GI50 in assay [1] is 79.6 µM; in assay [2], 42.3 µM; in assay [3] it was 54.9 µM.

For the compound `COc1ccc2c(c1)sc1c(=O)oc(-c3ccc(F)cc3)c(I)c12`, the concentration for 50% growth inhibition (GI50) in assay [1], in assay [2] and in assay [3] was over 150 µM each time.

Turning to `COC(=O)c1sc2ccccc2c1C#Cc1ccc(F)cc1`, the 50% growth inhibitory concentration (GI50) in assay [1] is 60.6 µM; in assay [2] it was 56.2 µM; in assay [3], 76.1 µM.

As to `COc1ccc(-c2cc3c(sc4ccccc43)c(=O)o2)cc1`, the GI50 in assay [1], in assay [2] and in assay [3] was over 75 µM throughout.

As for `COc1ccc2c(c1)sc1c(=O)oc(-c3ccccc3)cc12`, the concentration for 50% growth inhibition (GI50) in assay [1], in assay [2] and in assay [3] was over 75 µM each time.

Take `COC(=O)c1sc2ccccc2c1C#Cc1ccc(OC)cc1`: the GI50 is 90.6 µM in assay [1], 103 µM in assay [2] and over 150 µM in assay [3].

On to `COC(=O)c1sc2cc(OC)ccc2c1C#Cc1ccc(F)cc1`, for which the values for the 50% growth inhibitory concentration (GI50) in assay [1], in assay [2] and in assay [3] were 12.6 µM, 10.1 µM and 20.9 µM, respectively.

In the case of `COc1ccc2c(c1)sc1c(=O)oc(-c3ccccc3F)c(I)c12`, the GI50 in assay [1] stood at 11.9 µM; in assay [2], 10.9 µM; in assay [3], 11.3 µM.

Turning to `COc1cccc2c1C(=O)c1c(O)c3c(c(O)c1C2=O)C[C@@](O)(C(=O)CO)C[C@@H]3O[C@H]1C[C@H](N)[C@H](O)[C@H](C)O1` [DOXORUBICIN], the GI50 turned out to be 0.0428 µM in assay [1], 0.094 µM in assay [2] and 0.094 µM in assay [3].
